PME-1 inh – blocks human protein phosphatase methylesterase 1; Q9Y570; recombinant PME-1, FP-Rh probe fluorescence polarization; inhibition, % at 5.9 µM; hit rate 0.53% among 320,000;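 active means inhibition above the campaign mean of all compounds plus 3 SD, cut at about 26% in these data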;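 further: competitive labeling of PME-1 active site by serine hydrolase directed probe; inhibitors block probe labeling so polarization falls and inhibition rises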
RBBP9 inhibitor – blocks human serine hydrolase RBBP9; O75884; recombinant RBBP9, FP-Rh probe fluorescence polarization; inhibition, % at 7.94 µM; hit rate 0.2% among 220,000;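 active means inhibition above the campaign mean of all tested compounds plus 3 SD, cut at about 14% in these data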
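Measured by: FP readout at 525/598 nm; material: recombinant human RBBP9; also added: Serine-hydrolase probe FP-Rh, 375 nM pre-mixing; medium: Tris buffer pH 8.0, NaCl, Pluronic; replication: one well per compound; doses: one concentration, 7.94 µM nominal, 0.794% DMSO; timing: preincubation 30 min plus labeling 45 min at 25 °C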
PAD4 FP inh – blocks human protein arginine deiminase 4. Q9UM07. inhibition, % at 6.36 µM. hit rate 0.41% among 330,000. recombinant PAD4, RCA probe fluorescence polarization;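 active means percent inhibition above a cutoff equal to the mean of all tested compounds plus 3 SD, cut at about 15% in these data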
Target sequence (Q9UM07 whole entry, looked up): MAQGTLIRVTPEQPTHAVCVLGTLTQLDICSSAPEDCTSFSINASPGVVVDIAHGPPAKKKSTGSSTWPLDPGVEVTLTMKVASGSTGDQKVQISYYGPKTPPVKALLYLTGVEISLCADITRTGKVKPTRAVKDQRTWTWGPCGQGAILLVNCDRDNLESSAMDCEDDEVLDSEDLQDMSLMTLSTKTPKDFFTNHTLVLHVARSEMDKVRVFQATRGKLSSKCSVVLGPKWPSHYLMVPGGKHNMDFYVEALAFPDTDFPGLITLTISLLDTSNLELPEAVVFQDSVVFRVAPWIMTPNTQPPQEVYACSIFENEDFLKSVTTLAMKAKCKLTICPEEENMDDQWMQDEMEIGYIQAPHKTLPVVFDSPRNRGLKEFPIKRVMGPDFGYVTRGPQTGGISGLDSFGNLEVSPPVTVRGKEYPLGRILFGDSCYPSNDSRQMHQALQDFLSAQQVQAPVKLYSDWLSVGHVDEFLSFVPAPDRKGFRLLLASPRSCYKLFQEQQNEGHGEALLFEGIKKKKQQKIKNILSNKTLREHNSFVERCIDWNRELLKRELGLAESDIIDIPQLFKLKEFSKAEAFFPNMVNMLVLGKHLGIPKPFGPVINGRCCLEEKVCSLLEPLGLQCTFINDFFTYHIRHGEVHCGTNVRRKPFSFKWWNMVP
PRMT1 FP inh – inhibitors of human PRMT1; AID 652257; inhibition, % at 2.79 µM; hit rate 1.3% among 370,000; recombinant PRMT1, activity-based probe fluorescence polarization; Q99873;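 active means inhibition above about 21% made by adding two undisclosed values, limit read from the data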
GSTO1 inh – counter-screen for RBBP9 inhibitors: inhibitors of human GSTO1; AID 1974; hit rate 1.1% among 300,000; P78417; recombinant GSTO1, activity-based probe fluorescence polarization; inhibition, % at 5.96 µM;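 active means inhibition above the campaign mean inhibition plus 3 SD, cut at about 35% in these data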
Fam108B inh – blocks mouse Fam108B hydrolase in RBBP9 counter-screen. recombinant Fam108B, FP-Rh probe fluorescence polarization. inhibition, % at 9.51 µM. hit rate 0.33% among 300,000. AID 1947;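 active means inhibition above the screen mean inhibition plus 3 SD, computed separately per campaign, cut at about 18% in these data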;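 further: inhibitors lower polarization as less probe binds the enzyme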
GSTO1 confirm – confirmation of human GSTO1 inhibitors; shares compounds with GSTO1 inh; recombinant GSTO1, probe fluorescence polarization; inhibition, % at 5.96 µM; hit rate 54% among 2,400;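 active means inhibition above the primary screen's cutoff, its mean inhibition plus 3 SD, cut at about 35% in these data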;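 further: loss of polarization as inhibitors block binding of rhodamine sulfonate ester activity probe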
GSTO1 recomb ABPP – blocks recombinant human glutathione S-transferase omega 1; shares compounds with GSTO1 inh; recombinant GSTO1, gel ABPP SE-Rh probe fluorescence; inhibition, % at 1 µM; hit rate 30% among 130;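 active means inhibition of the enzyme GSTO1 above about 75%, limit read from the data; inactive means inhibition below that limit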
PAD4 confirm – confirmation of human PAD4 inhibitors; shares compounds with PAD4 FP inh; recombinant PAD4, RCA probe fluorescence polarization; inhibition, % at 6.36 µM; hit rate 28% among 1,200;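 active means mean inhibition across replicates above the hit cutoff set by the earlier primary screen, cut at about 15% in these data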;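 further: inhibitors block active-site labeling by the probe so polarization falls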
Of the large screens only hits and unclear results are named; the others gave an inactive call (follow-up assays come after a bar, where shown); ! = not confirmed by another sample. The list is not random: actives were taken first. Their share in the collection is about 2.3%.

COC(=O)CCC(=O)OC1(C)C(=O)C=C2C=C(C3CC3)N(Cc3ccc4c(c3)OCO4)C=C2C1=O (stereo not drawn)	GSTO1 inh 44.5 (no result: RBBP9 inhibitor) | GSTO1 confirm inactive
CCCc1c(O)nc(SCC(=O)N2CCCCC2)[nH]c1=O	none (no result: RBBP9 inhibitor)
O=C(Nc1cccc(C(F)(F)F)c1)C12CC3CC(CC(C3)C1)C2	none
O=C(COc1cccc(Cl)c1)N/N=C\c1cc2ccccc2nc1Cl	none
Oc1cccc(O)c1O	GSTO1 inh 61.6 (no result: RBBP9 inhibitor, PRMT1 FP inh) | GSTO1 confirm inactive
CCOCCCNC1=C(Cl)C(=O)c2ccccc2C1=O	GSTO1 inh 64.7 | GSTO1 confirm inactive
CCN(CC)S(=O)(=O)c1cccc(C(=O)NCCc2ccccc2)c1	none
CCOc1ccccc1NC(=O)C(OC(=O)c1cnc(C)cn1)c1ccccc1 (stereo not drawn)	none (no result: PME-1 inh, RBBP9 inhibitor, PAD4 FP inh, GSTO1 inh, Fam108B inh)
CCCN(CC1CC1)C(=O)CCc1nnc(C(OC)c2ccccc2)o1 (stereo not drawn)	none
O=C1Nc2ccccc2S/C1=C/NCc1ccccc1Cl	none
CCOC(=O)c1c(NC(=O)c2ccco2)n(C2CCCCC2)c2nc3ccccc3nc12	PAD4 FP inh 15, GSTO1 inh 62 | GSTO1 confirm 86 | PAD4 confirm 25
Cc1cc(=O)nc2c3ccccc3n(C(C)C(=O)Nc3c(F)c(F)c(F)c(F)c3F)n12 (stereo not drawn)	none
Cc1ccc(CN2C(=O)C(Cc3ccccc3)Nc3ncnc(N4CCN(c5ccccc5)CC4)c32)cc1 (stereo not drawn)	none (no result: RBBP9 inhibitor)
NC1=NC(=O)/C(=C\c2ccco2)S1	PRMT1 FP inh 63, GSTO1 inh 41 | GSTO1 confirm inactive
NS(=O)(=O)c1ccc(CCNC(=O)c2ccc([N+](=O)[O-])s2)cc1	GSTO1 inh 50 (no result: RBBP9 inhibitor) | GSTO1 confirm inactive
Oc1ccc(Br)cc1CNc1cccc2cccnc12	GSTO1 inh 46.1 (no result: RBBP9 inhibitor) | GSTO1 confirm inactive
CCC(=O)OC1(C)C(=O)C2=COC(c3ccc(OC)cc3)=CC2=C(Br)C1=O (stereo not drawn)	none (no result: RBBP9 inhibitor)
CCn1c(SCc2ccccc2)nnc1C1CCN(S(=O)(=O)c2ccc(OC)cc2)CC1	none
CC(=O)c1c2c3c(c(Br)ccc3n(C)c1=O)C(=O)c1ccccc1-2	PAD4 FP inh 20, GSTO1 inh 48 (no result: RBBP9 inhibitor) | GSTO1 confirm inactive | PAD4 confirm inactive
Cc1ccc[n+](-c2nc3ccccc3nc2C(=C=[N-])C#N)c1	GSTO1 inh 62.5 | GSTO1 confirm 35.7!
Cc1[nH]n(-c2ccccc2)c(=O)c1C(c1ccc(O)c([N+](=O)[O-])c1)c1c(C)[nH]n(-c2ccccc2)c1=O	PAD4 FP inh 57, GSTO1 inh 59 | GSTO1 confirm 47
O=S(=O)(c1ccc(F)cc1)N1CCN(Cc2nnc(-c3ccccc3)o2)CC1	none (no result: RBBP9 inhibitor, GSTO1 inh, Fam108B inh)
Cc1ccc(S(=O)(=O)/N=C2\C(=O)c3ccccc3C([O-])=C2n2cc[n+](CCC(C)C)c2)cc1	GSTO1 inh 76 (no result: PRMT1 FP inh) | GSTO1 confirm 71
O=C1c2cccc(Cl)c2C(=O)c2c1cccc2N1CCCC1	GSTO1 inh 44 | GSTO1 confirm inactive
COc1ccc(-n2[nH]c(C)cc2=O)cc1	PAD4 FP inh 64, GSTO1 inh 59 | GSTO1 confirm inactive | PAD4 confirm inactive
CCNC(=O)c1c(O)c2ccccc2[nH]c1=O	none
COc1ccc(C2C(C(=O)Nc3cc(OC)ccc3OC)CCC(=O)N2c2ccc(OC)cc2)cc1 (stereo not drawn)	none (no result: PME-1 inh, RBBP9 inhibitor, PAD4 FP inh, GSTO1 inh, Fam108B inh)
CCCCOC(=O)c1c(C)oc2ccc(NS(=O)(=O)c3ccc4c5c(cccc35)C(=O)N4)cc12	none
O=S(=O)(c1ccc(Cl)cc1)c1cc(O)ccc1O	GSTO1 inh 61.2 (no result: RBBP9 inhibitor) | GSTO1 confirm inactive
CCOC(=O)c1c(CC(C)C)csc1NC(=O)CCl	GSTO1 inh 76 | GSTO1 confirm 92
O=C1CCCC2=C1C1(O)C(=O)c3ccccc3C1(O)O2 (stereo not drawn)	PAD4 FP inh 45, GSTO1 inh 70 | GSTO1 confirm 68 | PAD4 confirm 33
CCCCC1=CC2=C(c3ccco3)C(=O)C(C)(OC(=O)c3ccc(OC)cc3)C(=O)C2=CN1CCCOC(C)C (stereo not drawn)	none (no result: RBBP9 inhibitor)
COc1ccc(NC(=O)Nc2ccc(O)c3ccccc23)cc1	PAD4 FP inh 23, GSTO1 inh 65 (no result: RBBP9 inhibitor) | GSTO1 confirm inactive | PAD4 confirm inactive
CC(=O)c1cccc(OCc2cc(C(=O)N(C)CCc3ccccn3)no2)c1	none (no result: RBBP9 inhibitor)
COC(=O)CCCC1=CC2=C(c3ccccc3)C(=O)C(C)(OC(=O)C3CCCC3)C(=O)C2=CN1CCCCO (stereo not drawn)	GSTO1 inh 45.4 (no result: RBBP9 inhibitor) | GSTO1 confirm inactive
CC[n+]1ccc(/C=C/c2ccc(N(C)C)cc2)c2ccccc21	none (no result: PME-1 inh, PAD4 FP inh, GSTO1 inh, Fam108B inh)
CCOC(=O)Cc1c(C)c2c(O)cc(O)cc2oc1=O	GSTO1 inh 59 | GSTO1 confirm inactive
Cc1nc2ccccc2c(=O)n1/N=C/c1c(O)ccc2ccccc12	GSTO1 inh 63.3 | GSTO1 confirm inactive
Cc1c2c(nc3nnnn13)CCCC2	none
O=C(O)c1ccccc1Sc1ncnc2sccc12	none
CC(C)CNS(=O)(=O)c1ccc(OCC(=O)Nc2ccc(F)cc2F)cc1	none
Nc1cc2nc3ccccc3oc-2cc1=O	PAD4 FP inh 28, PRMT1 FP inh 24, GSTO1 inh 68 | GSTO1 confirm 50 | PAD4 confirm inactive
CC1(OC(=O)C2CCCC2)C(=O)C=C2C=C(c3ccsc3)N(CCc3ccccn3)C=C2C1=O (stereo not drawn)	PAD4 FP inh 19, GSTO1 inh 49 (no result: RBBP9 inhibitor) | GSTO1 confirm inactive | PAD4 confirm inactive
O=C1CCCC/C1=C\Nc1ccc(O)cc1	PAD4 FP inh 43, PRMT1 FP inh 26, GSTO1 inh 42 | GSTO1 confirm inactive | PAD4 confirm inactive
CCN1C(=O)c2cccc3c(NS(=O)(=O)c4ccc(NC(C)=O)cc4)ccc1c23	none
Nc1ccccc1SCc1ccccc1Cl	none
CCc1ccc[n+](-c2nc3ccccc3nc2C(=C=[N-])C#N)c1	GSTO1 inh 52.6 | GSTO1 confirm 41.9
COC(=O)CCC(=O)OC1(C)C(=O)C2=CN(Cc3ccc(OC)cc3)C(c3ccc(OC)cc3)=CC2=C(Br)C1=O (stereo not drawn)	GSTO1 inh 38 (no result: RBBP9 inhibitor) | GSTO1 confirm 39
O=C(NCCO)c1ccc2nc(-c3ccco3)c(-c3ccco3)nc2c1	PAD4 FP inh 30, PRMT1 FP inh 65, GSTO1 inh 75 | GSTO1 confirm 57 | PAD4 confirm inactive
C=CSc1sc(Cl)c(N2CCOCC2)c1[N+](=O)[O-]	none
O=C(CSc1nnc(-c2ccco2)o1)c1ccc([N+](=O)[O-])cc1	GSTO1 inh 47 | GSTO1 confirm inactive
COc1ccc2nc(-n3c(C)ccc3C)sc2c1	none
O=C(N1CCc2[nH]c3ccccc3c2C1)C(F)(F)F	PAD4 FP inh 58, GSTO1 inh 88 (no result: RBBP9 inhibitor) | GSTO1 confirm inactive | PAD4 confirm inactive
CCCCCOC(=O)c1c(N)n(CCOC)c2nc3ccccc3nc12	PAD4 FP inh 26, GSTO1 inh 65 | GSTO1 confirm inactive | PAD4 confirm inactive
CC1=NN(c2ccc(F)cc2)C(=O)C1C(c1cccc(O)c1)c1c(C)[nH]n(-c2ccc(F)cc2)c1=O (stereo not drawn)	PAD4 FP inh 69, GSTO1 inh 58 | GSTO1 confirm 36 | PAD4 confirm inactive

Assay outcomes deposited in PubChem by The Scripps Research Institute Molecular Screening Center.
